Test system: MS2 coat protein
Assay: apparent Kd, MS2 coat protein; higher = weaker binding; RNA-MaP array; FMN 200 µM where present
In short: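 In 100 mM Tris-HCl pH 7.5, 80 mM KCl, 4 mM MgCl2, BSA, DTT, yeast tRNA and Tween-20, SNAP-549-labelled MS2 coat protein was titrated from 0.7 or 1.5 nM, doubling to 3 µM, over designs transcribed by stalled E. coli RNA polymerase on Illumina sequencing-chip clusters. This was done first without ligand, then with ligand held constant. After green signal was normalised to red-channel RNA signal and control-cluster median Fmax, the apparent Kd was taken as the median of filtered per-cluster binding-curve fits.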

[1] = designed as: OFF switch for flavin mononucleotide, no ligand
[2] = ligand present: flavin mononucleotide, designed as: OFF switch for flavin mononucleotide
[3] = designed as: ON switch for flavin mononucleotide, no ligand
[4] = ligand present: flavin mononucleotide, designed as: ON switch for flavin mononucleotide

| Sequence | apparent Kd [1] | apparent Kd [2] | apparent Kd [3] | apparent Kd [4] |
| --- | --- | --- | --- | --- |
| ACAAUAGUAUCACAUGUAUUACAUGAGGAUCACCCAUGUAACUAGGAUAUGUUUUAAAAUUUACAACAGAAGGAGUUAUUAUGU | 8.2 nM | 14.6 nM |  |  |
| GUCAGCUCGUGAGGAUAUACAACACUGCUUCGGCAGAGUAUUAAGAUCACAUGAGGAUCACCCAUGUAGAAGGCACGAGCUGAU | 10.3 nM | 117 nM |  |  |
| CAAUGUCAAAAGGAUAUUGCCAGCAUAAAUGGUCGAGAAGGUUUGACAUGAGGAUCACCCAUGUAAUGAACCUG | 14.6 nM | 51.2 nM |  |  |
| ACAUGAGGAUCACCCAUGUAAAAUGAAGAAGGUAGAUACUUGAGGAUCACCCAUGUACAUGGGACUAAGGAUAUUCUAAUAAUU |  |  | 76.9 nM | 64.3 nM |
| GUUUUCGCAGGAUAUUAGAGUUUUUACAUGAGGAUCACCCAUGUUAAUUGGGUUAAUGUCUAAGAAGGGCGAUGUA | 67.6 nM | 101 nM |  |  |
| UGUGAGUUGAUGUUAGAUCGGAGUACAUGAGGAUCACCCAUGUAGGAUAUUCAAAGACGCAGAUAGAAGAAGGACAUAGGUUUC | 15.2 nM | 14.3 nM |  |  |
| AAACAUGUCCGAGGAUAUCUGGAAACAUUUCCAAGAGAAGGCGGACAUGAGGAUCACCCAUGUCUCUCCUCAUCAAAUCCAAGU | 24.6 nM | 287 nM |  |  |
| UGGUACUAGGGAGGAUAUGGCAAGAUACAUGAGGAUCACCCAUGUUUAAGAAUGCCGAGAGGCAACUAGAAGGCCCUAGUACCU |  |  | 7.75 nM | 4.7 nM |
| UUUUCCAGGCAGAAGGGUCCUCACAUGAGGAUCACCCAUGUAAACGUGGAUAGGAUAUGCCACUGGGCUCGAUAAGAGUGGUUC |  |  | 640 nM | 128 nM |
| AGUGUGUUAGGAUAUCGGAUAUGCUGGAGGAGGUGGAGUUACGAGAAGGAACAUGAGGAUCACCCAUGUAGGAC | 25.8 nM | 23.2 nM |  |  |
| GAACGUGACAUGAGGAUCACCCAUGUUGCCUGAGCCAGGUCGUAGGAUAUCCUGUUGAUUAAUUUGGAGAAGGGCGACUGGGAG |  |  | 46.5 nM | 18.3 nM |
| UUUACAUGAGGAUCACCCAUGUAUAGAACGGUUAAUCAAAGUGAGGAUAUACAUAAUUUUGUAUUGUAGAAGGCACUGGGUACA |  |  | 15.2 nM | 19.3 nM |
| AAAAAGUCAGGAUAUGCGAAGGCGUCUGAUAGACGAGGCUAGCAGAAGGGACAUGAGGAUCACCCAUGUGGAAA | 79.4 nM | 135 nM |  |  |
| AGCAUGUGAGGAUAUGCGGACUCCGGUAAAGCUGGAGUCCAGUAGAAGGCACAUGAGGAUCACCCAUGUGAGAU | 59.7 nM | 212 nM |  |  |
| CGCUAAUAAAUAGUAAUAAAAGUACAGGAUAUGUUACAUGAGGAUCACCCAUGUAUUGGGUAAGAACAGAAGGGUAUAUUAGCG | 153 nM | 115 nM |  |  |
| AGGCCGCUACGCCGGCUUCACGCACAGGAUAUGCAGUUACAUGAGGAUCACCCAUGUGGCCAUGUGCAGAAGGGUGGUUCGUGA |  |  | 22.1 nM | 5.44 nM |
| GGAUCGAAUGUGAGGAUAUGCUGGUCCUUGGAUCAGCAGAAGGCACAUGAGGAUCACCCAUGUUUCCACGGUCC | 127 nM | 869 nM |  |  |
| UUCUUUGUUGUGAGGAUAUCGUAUUCUUUUUGUUACGAGAAGGCACAUGAGGAUCACCCAUGUUUCUUGAUGUU | 16.9 nM | 45.8 nM |  |  |
| GUAGAGUCAGGAUAUACGAGAUCGAAAGAUCGGCGAUCCAUACAUGAGGAUCACCCAUGUAGAAGGGACUCUAC | 15.6 nM | 148 nM |  |  |
| AUAAUGUGAGGAUAUCAGUCGACUAGCUGCGGCUAGUCGACUGAGAAGGCACAUGAGGAUCACCCAUGUAGAUC | 978 nM | 47.7 nM |  |  |
| GCACAACAUGAGGAUCACCCAUGUCUCACAAACCAAGGAUAUGGGCCCGGCCAGGCCGGAUCAGAAGGUGGAAAAU |  |  | 312 nM | 143 nM |

From the EternaBench riboswitch data
